CHOP inhibitor = blocks CHOP induction under ER stress; CHO-K1 CHOP-promoter luciferase, tunicamycin-induced, 15-18 h; inhibition, % at 10 µM; 3.8% of 220,000 active; AID 2732;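 active means compounds that reduced the stress-induced luciferase reporter signal by more than about 70% of percent inhibition, limit read from the data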;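 further: 0% = tunicamycin plus vehicle and 100% = wells without tunicamycin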
GRIN3A LBD mod = modulates the human NR3A ligand-binding domain. NR3A LBD differential scanning fluorimetry, Tm shift; 0% = protein alone, 100% = glycine-bound protein. 2.5% of 340,000 active. Tm shift relative to glycine control, % at 25 µM;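 active means melting temperature shift of at least 10% of the positive control shift, at one fixed dose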
XBP1 UPR activ = adaptive UPR (XBP1) activation; CHO-XBP1 luciferase reporter, IRE1-XBP1 UPR activation, luminescence; percent of tunicamycin response, DMSO as zero; activation, % at 20 µM; 0.33% of 330,000 active;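 active means versus positive control, 20 µM dose yields 30% or more activation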;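 further: 100% = tunicamycin at 10 µg/mL and 0% = DMSO only wells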
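Material: CHO cell line with stable XBP1 luciferase reporter; buffer or medium: F12 medium containing 10% fetal bovine serum; compound: single point, 20 µM final compound, 1% DMSO; incubation: 6 h treatment, 37 °C; measured by: glow luminescence from Steady-Glo reagent; evaluation: activation, % of tunicamycin; control set: tunicamycin high, DMSO low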
MPTP inh = inhibitors of mitochondrial permeability transition pore; isolated mouse mitochondria, Ca2+ swelling absorbance, 30 min; AID 602449; 1.4% of 360,000 active; inhibition, % at 10 µM;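 active means inhibition of 50% or more, scaled per plate between neutral and stimulator controls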;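 further: 0% = DMSO wells given calcium and 100% = 1 mM EGTA wells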
aDG glyco act = alpha-DG glycosylation activation. 0.22% of 360,000 active. activation, % at 10 µM. Pro5-aDG cells, alpha-DG glycosylation AlphaScreen (IIH6); 0% Pro5, 100% B10-LARGE cell signal;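 active means activation of at least 8% versus controls, or a plate z-score of at least 8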;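 further: Pro5 are CHO cells carrying HIG-tagged alpha-DG that lacks glycosylation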
CHOP UPR activ = activators of apoptotic arm of unfolded protein response (CHOP); CHO-CHOP luciferase reporter, UPR activation, luminescence; percent of tunicamycin response over DMSO baseline; activation, % at 10 µM; 0.34% of 330,000 active;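 active means at 10 µM dose, activation of 40% or more, normalized to positive control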;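 further: 100% = tunicamycin at 10 µg/mL and 0% = DMSO alone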
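Test system: CHO-CHOP cells, stable luciferase reporter of PERK-eIF2a-CHOP signalling | Quantity: 500 CHO-CHOP cells per well | Buffer or medium: F12 plus 10% serum | Compound dosing: 10 µM single point, 0.5% DMSO | Schedule: 6 h compound treatment, 37 °C | Signal: Luciferase luminescence | Control set: Tunicamycin high control, DMSO low control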
Active calls of the source: *; x = not tested or not shown. In the library only some 5.6% were active in any assay of this set; here they are far more common.

SMILES	CHOP inhibitor	GRIN3A LBD mod	XBP1 UPR activ	MPTP inh	aDG glyco act	CHOP UPR activ
CC(C)c1nc(CNC(=O)C2CCC(=O)N(CCc3ccc(Cl)cc3)C2)no1 (centres undefined)	x	0.1	-2.9	0.2	0.2	-0.3
CNC(=O)c1ccc(-c2ccc(F)cc2)s1	-20.7	-46.0	5.0	-0.1	-0.1	2.7
C#CCOCCOCCOCCNc1nc(N2CCN(C(=O)[C@H](C)n3cc(CCC(=O)O)nn3)CC2)nc(N2CCN(C(=O)[C@H](CCCCN)n3cc(CCCC)nn3)CC2)n1	x	-0.3	x	-0.2	0.1	x
COc1ccc(OC)c(NC(=O)c2cc(-c3ccc(C)cc3O)n[nH]2)c1	87.4*	27.7*	4.2	11.2	0.0	1.6
C/C(=N/O)c1ccc(Oc2cnccn2)cc1	9.7	0.4	-0.2	-0.7	-0.4	-0.9
C=C(C)CN=CC1(C)CCC(C)=CO1 (centres undefined)	x	0.4	x	1.2	0.5	x
CN(C)/C=C(/C#N)C(=O)c1cccc(Oc2ccc(C(C)(C)C)cc2)c1	93.2*	-13.7	-1.4	10.4	-0.1	0.6
COC(=O)c1cccc(NC(=S)Nc2cccc(Cl)c2C)c1	10.7	-5.2	-0.3	27.9	-0.1	-0.3
C=C1C(=O)O[C@H]2[C@H]1[C@H](OC(=O)/C(C)=C\C)C[C@]1(CO1)[C@@H]1[C@H](OC(C)=O)C=C(C)[C@]21O	x	0.3	x	-0.8	0.7	x
O=C1NC(c2cccc(OCc3ccccc3)c2)Nc2ccccc21 (centres undefined)	x	12.6*	x	-0.3	0.1	x
CN1CCN(S(=O)(=O)c2ccc(NC(=O)c3ccc(Br)s3)cc2)CC1	24.5	28.9*	2.7	0.9	0.1	4.7
Cc1ccc(-n2nc(C(=O)N3CCOCC3)cc2-c2ccc(Cl)cc2)cc1	45.9	-2.5	-7.3	0.9	0.2	0.7
O=C(Nc1cccc(-c2nc3ccccc3s2)c1)C1=COCCO1	22.3	-18.7	1.0	0.4	0.2	0.5
O=C(C=Cc1ccccc1Cl)c1ccccc1	x	-37.2	x	-1.5	0.6	x
N=c1n(Cc2ccccc2)c2ccccc2n1Cc1ccccc1	14.2	0.8	0.1	12.1	1.3	-0.9
CCOC(=O)C1(Cc2cccc(OC)c2)CCCN(C(=O)c2cc(C)oc2C)C1 (centres undefined)	x	-1.4	1.7	-2.1	-0.2	3.8
Cc1csc(SC(C)C(=O)NCC2CCCO2)n1 (centres undefined)	x	-0.1	-1.1	-1.7	0.1	2.0
CCCCCc1ccc(-c2ccc(=O)[nH]n2)cc1	92.8*	0.8	1.4	0.8	1.0	0.1
COc1cc(/C=N/NC(N)=O)cc(Br)c1OCc1ccc(C)cc1	82.5*	-1.1	0.2	1.6	-0.2	0.7
COc1ccc(-c2cc(C3CCNCC3)[nH]n2)cc1	x	1.2	2.0	-0.2	-0.1	-0.3
CCC(C)c1ccc(OCC(=O)Nc2ccc3c(c2)C(=O)NC3=O)cc1 (centres undefined)	x	1.1	-4.4	0.2	0.1	1.4
COc1ccccc1NC(=O)c1cc2ccc(O)cc2o/c1=N\O	-7.8	35.6*	7.1	1.1	-0.3	1.6
Cc1ccc(NC(=O)c2c(Cl)nc3ccccn23)cc1	3.5	-3.6	7.2	-0.5	0.0	5.2
Cc1cc(/C=C2\SC(=O)N(CC(=O)Nc3ccccc3F)C2=O)c(C)n1C	84.9*	-3.4	-1.0	-1.2	-0.4	4.8
C[C@@H]1CN([C@@H](C)CO)C(=O)c2cc(C#Cc3ccccc3)cnc2O[C@@H]1CN(C)Cc1ccccn1	x	x	x	-0.4	-0.2	x
SMILES	CHOP inhibitor	GRIN3A LBD mod	XBP1 UPR activ	MPTP inh	aDG glyco act	CHOP UPR activ
Cc1nonc1CN(C)C(=O)c1cc(COc2ccc(F)cc2Cl)on1	x	0.7	1.5	-0.3	0.0	1.1
CCOC(=O)c1sc(NC(=O)c2ccc(CC)s2)nc1C	70.9*	-2.0	2.6	0.9	-0.3	3.1
COc1ccc(S(=O)(=O)N2CCOCC2)cc1NC(=O)c1cc2ccccc2o1	x	-1.2	1.1	0.4	-0.3	1.3
COc1cc2oc(=O)cc(-c3ccc(-c4ccc(CO)cc4)cc3)c2c(OC)c1OC	x	-20.8	0.4	8.3	0.2	0.1
O=C(C1CCCN(Cc2cccs2)C1)N1CCCCCC1 (centres undefined)	-17.2	10.8*	-3.9	2.3	-0.1	-1.6
CCN(CC)CCNCC(O)(c1ccc(Cl)cc1)c1ccc(Cl)cc1	-21.5	2.5	-0.8	6.1	0.1	-1.8
O=C(NCc1ccccc1)c1c[nH]c2ccc(S(=O)(=O)Nc3ccc4c(c3)OCCO4)cc2c1=O	-0.3	12.1*	-8.4	4.6	0.0	-1.8
Cn1cc([N+](=O)[O-])c(C(=O)Nc2ccc(-c3nc4ccccc4[nH]3)cc2)n1	-42.6	18.7*	4.1	1.6	-0.1	4.7
CCc1ccc(N(CC(=O)Nc2nc3ccc(C)cc3s2)S(=O)(=O)c2c(C)noc2C)cc1	82.6*	8.5	4.6	2.1	0.0	1.1
COc1cccc(NC(=O)CN(C)C(=O)c2cc(-c3cccc(Br)c3)nc3ccccc23)c1	x	18.2*	-1.7	1.3	-0.3	3.8
O=C(Nc1nc2cc(Cl)ccc2s1)C1CCCN(S(=O)(=O)c2cccc3cccnc23)C1 (centres undefined)	74.8*	0.1	1.2	1.2	-0.1	2.2
Cc1ccc(C(=O)Nc2nc(-c3ccccn3)cs2)s1	x	8.3	6.9	-2.6	1.5	31.1
O=C1N/C(=N\N=C\c2cccs2)SC1Cc1cccc(Cl)c1 (centres undefined)	88.4*	-26.5	0.9	1.8	0.4	0.3
COc1ccc(N=Cc2nc(-c3ccco3)oc2O)cc1	-4.6	-11.0	1.3	-0.5	0.5	3.0
Cc1ccc(Cn2c(=O)sc3ccccc3c2=O)cc1	65.3	10.7*	0.5	1.9	0.2	2.3
CC1(C)Cc2ccccc2C(/C(=N\Nc2cccc(Cl)c2)C(N)=O)=N1	86.6*	-7.4	-4.2	7.2	-0.2	0.4
C=CCNc1sc(C(=O)c2ccccc2)c(N)c1-c1nc2ccccc2s1	81.8*	-0.6	0.2	13.9	0.1	0.6
CC(C)=CCc1c(-c2ccc(O)cc2O)oc2c3c(cc(O)c2c1=O)OC(C)(C)C=C3	x	26.7*	-0.5	x	x	-2.8
COCCN=c1scc(-c2ccccc2)n1/N=C/c1c[nH]c2ccccc12	72.7*	3.6	2.9	4.2	-0.6	3.4
CCCCCCN1CC(O)=C(c2nc3ccccc3[nH]2)C1=N	83.5*	-0.7	0.2	-1.2	0.5	-1.2
Nc1nc(-c2cccnc2)nn1C(=O)Cc1ccccc1	77.6*	0.0	-0.6	-1.5	-0.1	0.1
COC(=O)c1ccccc1NC(=O)CCC(=O)N1CC(C)Oc2ccc(C)cc21 (centres undefined)	x	-1.5	0.1	-1.9	-0.2	0.5
Cc1ccc2c(c1)CCCN2S(=O)(=O)c1cccc(C(=O)Nc2ccccc2C(=O)O)c1	x	x	-1.7	15.4	1.1	-0.6
CCN1/C(=C/c2cc[n+](CCCS(=O)(=O)[O-])c3ccccc23)Sc2ccccc21	-0.2	1.3	9.9	0.8	-0.2	-0.3
